Experimental data pooled from the literature.
Lines come from different studies, so protocols differ.
Target: Serine/threonine-protein kinase haspin (HASPIN, Homo sapiens, UniProt Q8TF76)
Residues used in one study (Q8TF76 1-798): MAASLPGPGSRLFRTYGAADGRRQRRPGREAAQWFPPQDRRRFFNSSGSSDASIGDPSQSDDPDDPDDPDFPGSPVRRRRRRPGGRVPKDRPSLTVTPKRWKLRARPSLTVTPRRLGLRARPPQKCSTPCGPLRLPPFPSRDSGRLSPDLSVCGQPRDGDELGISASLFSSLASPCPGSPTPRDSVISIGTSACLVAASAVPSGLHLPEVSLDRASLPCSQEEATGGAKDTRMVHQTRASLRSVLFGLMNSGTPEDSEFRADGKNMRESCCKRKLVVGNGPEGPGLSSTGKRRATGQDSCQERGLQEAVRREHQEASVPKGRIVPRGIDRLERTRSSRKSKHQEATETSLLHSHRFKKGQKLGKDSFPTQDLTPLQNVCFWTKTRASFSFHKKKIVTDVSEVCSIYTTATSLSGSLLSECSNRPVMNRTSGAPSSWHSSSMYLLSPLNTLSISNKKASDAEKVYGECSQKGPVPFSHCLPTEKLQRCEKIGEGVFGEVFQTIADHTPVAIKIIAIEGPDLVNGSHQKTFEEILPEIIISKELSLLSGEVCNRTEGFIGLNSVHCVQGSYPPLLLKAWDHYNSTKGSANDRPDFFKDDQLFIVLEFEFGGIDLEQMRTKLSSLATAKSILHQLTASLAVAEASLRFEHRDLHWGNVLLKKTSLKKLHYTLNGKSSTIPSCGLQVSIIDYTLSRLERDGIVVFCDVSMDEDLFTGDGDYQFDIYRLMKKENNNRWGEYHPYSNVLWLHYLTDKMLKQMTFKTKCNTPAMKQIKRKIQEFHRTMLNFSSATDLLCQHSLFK

SMILES	effect on	mode	method	tested at	endpoint	result
Cc1ccc(Nc2nccc(N(C)c3ccc4c(C)n(C)nc4c3)n2)cc1S(N)(=O)=O	enzyme activity	inhibitor		0.3 µM	inhibition	0%
Cn1cnc(Br)c1C1=CN(c2ncnc3[nH]cnc23)CCS1	enzyme activity	inhibitor	radiometric	50 nM	inhibition	32.9%
Cc1nc(Cc2cccc(C(F)(F)F)c2)sc1-c1ccc(C(N)=O)nc1	cell-free assay		competition with immobilised ligand	1 µM	remaining binding	100%
CC/C(=N\NC(=O)NCc1cccc(O)c1)c1ccc(O)c(C)c1O	enzyme activity	inhibitor		0.1 µM	inhibition	-0.2%
N#CCCc1ccc2c(c1)-c1[nH]c3ccc([N+](=O)[O-])cc3c1CC(=O)N2	cell-free assay			0.5 µM	remaining signal	110%
Cc1c(NC(=O)c2cc(C(N)=O)nc3cc(F)ccc23)c(C(F)(F)F)nn1Cc1ccc(C(C)(C)C)cc1	cell-free assay		competition with immobilised ligand	1 µM	remaining binding	100%
CNC(=O)c1cc(Oc2ccc(NC(=O)Nc3ccc(Cl)c(C(F)(F)F)c3)cc2)ccn1	enzyme activity	inhibitor		0.3 µM	inhibition	8%
CC(C)(C)c1nc2c(s1)c1nc(N)ncc1c1ccc(NS(=O)(=O)c3c(F)cccc3F)c(F)c12	enzyme activity	inhibitor	radiometric	1 µM	remaining activity	118%
COc1cc(-c2cc(-c3ccc(N4CCNCC4)cc3)cnc2C)cc(OC)c1OC	enzyme activity	inhibitor		1 µM	inhibition	3%
Cc1ccc(NC(=O)c2ccc(C)c(C(F)(F)F)c2)cc1C#Cc1nn(C2CCC(O)CC2)c2ncnc(N)c12 (centres unmarked)	cell-free assay			10 µM	remaining signal	93%
Cc1sc(C(=O)NC2COC2)cc1-n1cc(NC(=O)Nc2c(F)cccc2Cl)cn1	enzyme activity	inhibitor		10 µM	remaining activity	92.4%
N#Cc1ccc(Nc2ccc3[nH]c(=O)[nH]c3c2)c(Cl)c1	cell-free assay		competition with immobilised ligand	1 µM	remaining binding	100%
CCN(CC)CCNC(=O)c1c(C)[nH]c(/C=C2\C(=O)Nc3ccc(Cl)cc32)c1C	enzyme activity	inhibitor		0.5 µM	remaining activity	82.9%
COCCOc1nc(-c2ccc(Cl)nc2)nc2c1CN(C(=O)c1ncn3ccccc13)CC2	cell-free assay		competition with immobilised ligand	0.1 µM	remaining binding	100%
O=C1NC(=O)c2cc(Nc3ccc(F)cc3)c(Nc3ccc(F)cc3)cc21	cell-free assay			0.5 µM	remaining signal	95.1%
COc1ccc2c(O[C@@H]3C[C@H]4C(=O)N[C@]5(C(=O)O)CC5/C=C\CCCCC[C@H](NC(=O)OC5CCCC5)C(=O)N4C3)cc(-c3csc(NC(=O)C(C)C)n3)nc2c1C (some centres unmarked)	cell-free assay		competition with immobilised ligand	1 µM	remaining binding	97%
Nc1ncnc2occ(-c3ccc(NC(=O)Nc4cc(C(F)(F)F)ccc4F)cc3)c12	cell-free assay			20 µM	remaining signal	43%
O=C(Nc1cnn(-c2csc(C(=O)NC3COC3)c2)c1)Nc1ccccc1Cl	enzyme activity	inhibitor		5 µM	remaining activity	112%
CN(C)C(=O)Cn1cc(-c2nc([C@@](C)(c3ccc(-c4cnc(N)nc4)cc3)C3CC3)no2)cn1	cell-free assay		competition with immobilised ligand	1 µM	remaining binding	100%
CC(C)(O)[C@H]1CC[C@H](Nc2ccc3ncc(-c4cccc(C(F)(F)F)c4)n3n2)CC1	enzyme activity	inhibitor		1 µM	remaining activity	15.4%
CC(=O)Nc1c(C(C)=O)c(=O)n(C)c2nc(-c3ccc(Cl)cc3Cl)c(-c3ccc(Cl)cc3)cc12	cell-free assay		competition with immobilised ligand	1 µM	remaining binding	100%
COc1ccc(C(=O)Nc2sc3c(c2C(N)=O)CCCC3)cc1OC	enzyme activity	inhibitor		0.5 µM	remaining activity	82.8%
Cc1ccc(C(=O)Nc2ccc(CN3CCN(C)CC3)c(C(F)(F)F)c2)cc1C#Cc1cnc2cccnn12	enzyme activity			23.5 nM	remaining activity	86%
O=C(Nc1ccc(Oc2ccc(F)cc2)cc1)N1CCc2ncccc2[C@H]1c1ccc(F)cc1	cell-free assay		competition with immobilised ligand	1 µM	remaining binding	85%
Cn1cncc1C1=CN(c2ncnc3[nH]cnc23)CCS1	enzyme activity	inhibitor	radiometric	50 nM	inhibition	25.6%
Cc1cc(NC(=O)c2cccc3cc(-c4cccc5[nH]nc(N)c45)ccc23)ccc1F	enzyme activity	inhibitor		0.1 µM	activity vs control	111%
